Experimental data reported in ChEMBL document CHEMBL2169806, “Design, synthesis, and pharmacological evaluation of N-acylhydrazones and novel conformationally constrained compounds as selective and potent orally active phosphodiesterase-4 inhibitors” (J Med Chem, 2012).

Organism: Bos taurus
Test: Inhibition of bovine PDE4 using [3H]cAMP as substrate at 10 uM
Settings: not given
In short: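 Enzyme was PDE4 isolated from the media layer of bovine aorta, run in the two-step activity assay at 1 μM cAMP.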

In order of falling inhibition:
1. COc1ccc(C2=NNC(=O)c3ccccc3C2)cc1OC  78.8%
2. COc1ccc(/C=N/N(C)C(=O)c2ccc(OC)c(OC)c2)cc1  45.8%
3. COc1ccc(/C=N/NC(=O)c2c(C)nc3ccccn23)cc1OC  41.5%
4. COc1ccc(C(=O)N(C)/N=C/c2ccc(Cl)cc2)cc1OC  40.4%
5. COc1ccc(C(=O)N(C)/N=C/c2ccc(O)cc2)cc1OC  27%
6. COc1ccc(C(=O)N(C)/N=C/c2ccccc2)cc1OC  22.8%
7. COc1ccc(C(=O)N(C)/N=C/c2ccc3c(c2)OCO3)cc1OC  19.8%
8. COc1ccc(/C=N/NC(=O)c2ccc3c(c2)OCO3)cc1OC  16%
9. COc1ccc(/C=N/NC(=O)c2ccccc2)cc1OC  13.1%
10. COc1ccc(C(=O)N/N=C/c2ccc3c(c2)OCO3)cc1OC  10.5%
11. COc1ccc(C(=O)N/N=C/c2ccc(OC)c(OC)c2)cc1  9.7%
12. COc1ccc(/C=N/NC(=O)c2ccc(Cl)cc2)cc1OC  7.5%
13. COc1ccc(/C=N/NC(=O)c2ccc(OC)c(OC)c2)cc1  6.6%
14. COc1ccc(C(=O)N/N=C/c2ccc(Cl)cc2)cc1OC  6.4%
15. COc1ccc(C(=O)N/N=C/c2ccccc2)cc1OC  5.8%
16. COc1ccc(C(=O)N/N=C/c2ccc(O)cc2)cc1OC  1.5%

Tested on: Mus musculus
Test: Antiinflammatory activity in A/J mouse assessed as inhibition of LPS-induced airway resistance provoked by methacholine at 3 mg/kg, po administered 1 hr prior to LPS-challenge measured after 18 hrs relative to vehicle-treated control
Assay type: functional
Settings: not given

Molecule `COc1ccc([C@]2(C#N)CC[C@@H](C(=O)O)CC2)cc1OC1CCCC1` [CILOMILAST] has an inhibition in vivo at 3 mg/kg of 93%.

Tested on: Mus musculus
Test: Antiinflammatory activity in A/J mouse assessed as inhibition of neutrophil accumulation in bronchoalveolar space at 3 mg/kg, po administered 1 hr prior to LPS-challenge measured after 18 hrs relative to vehicle-treated control
Assay type: functional
Settings: Lung

In the case of `COc1ccc([C@]2(C#N)CC[C@@H](C(=O)O)CC2)cc1OC1CCCC1` [CILOMILAST], the inhibition in vivo at 3 mg/kg is reported as 43%.

Tested on: not listed separately
Test: Inhibition of bovine PDE4 using [3H]cAMP as substrate
Design: species or system Bos taurus
Settings: not given

Work on `COc1ccc(C2=NNC(=O)c3ccccc3C2)cc1OC` yielded an IC50 of 5.2 µM.

Tested on: Mus musculus
Test: Antiinflammatory activity in A/J mouse assessed as inhibition of LPS-induced airway elastance provoked by methacholine at 3 mg/kg, po administered 1 hr prior to LPS-challenge measured after 18 hrs relative to vehicle-treated control
Assay type: functional
Settings: not given

`COc1ccc([C@]2(C#N)CC[C@@H](C(=O)O)CC2)cc1OC1CCCC1` [CILOMILAST] gave an inhibition in vivo at 3 mg/kg of 93%.

Tested on: PBMC
Test: Antiinflammatory activity in human PBMC assessed as inhibition of LPS-induced TNFalpha production at 10 uM after 24 hrs by ELISA relative to control
Assay type: functional
Settings: not given

Work on `COc1ccc(C2=NNC(=O)c3ccccc3C2)cc1OC` yielded an inhibition at 10 µM of 14%.
